Results: ChEMBL document CHEMBL1157731, “Novel KCNQ2/Q3 agonists as potential therapeutics for epilepsy and neuropathic pain” (J Med Chem, 2010)
Calls of active or inactive are those of the source.

Legend:
[1] = system: Rattus norvegicus; assay: Analgesic activity in po dosed Sprague-Dawley rat assessed as reduction of spinal nerve ligation-induced allodynia score; type: functional
Outline: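 L5 spinal nerve tightly ligated distal to the DRG under halothane in male Sprague-Dawley rats, followed by 2-3 weeks of recovery. Von Frey withdrawal thresholds taken on a wire-mesh floor (top threshold 15 g), with baseline measured before dosing. Compound given po in 0.5% methylcellulose; testing at 1 and 2 h post-dose.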

[2] = system: Mus musculus; assay: Anticonvulsant activity against maximal electroshock-induced seizures in CD1 mouse model at 10 mg/kg, po treated 30 mins before electroshock application; type: functional, organism-based; parameters: dose 10 mg/kg
Outline: (§1)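 Male CD-1 mice dosed po (10 mL/kg in 5% DMSO/95% of 0.5% HPMC/1% Tween 80) 30 min before corneal electroshock at 50 mA for 0.2 s, with 1% proparacaine in each eye. Latency to hindlimb extension recorded to 0.1 s. No extension within 6 s scored as protected (latency 6 s). Reported as protected/tested (8 per group), or EC50 derived from latency scores.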

[3] = system: Rattus norvegicus; assay: Antinociceptive activity in formalin-treated Sprague-Dawley rat model assessed as reduction in hind paw flinches at 17 mg/kg, po measured during 11 to 60 mins of phase 2 flinches; type: functional; parameters: scale not given: the % may be the effect or the level left
Outline: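 Male Sprague-Dawley rats dosed po in 0.5% methylcellulose 1 h before assay. A 0.5 g metal band was glued to the right hind paw 1 h beforehand. 2.5% formalin (50 μL) was injected sc into the dorsal right hind paw. An electromagnetic detector counted flinches for 60 min; phase II is 11-60 min post-injection.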

[4] = target: D(1A) dopamine receptor (Homo sapiens) (UniProt P21728); assay: Displacement of radioligand from dopamine D1 receptor at 10 uM
[5] = target: D(2) dopamine receptor (Homo sapiens) (UniProt P14416); assay: Displacement of radioligand from dopamine D2 receptor at 10 uM
[6] = organism: Rattus norvegicus; assay: Displacement of [125I]peptide YY from neuropeptide Y receptor in rat cerebral cortex at 10 uM; type: tissue-based
[7] = target: T1, Glucocorticoid receptor (Homo sapiens) (UniProt P04150); assay: Binding affinity to glucocorticoid receptor at 10 uM by displacement assay
T1 sequence (whole entry): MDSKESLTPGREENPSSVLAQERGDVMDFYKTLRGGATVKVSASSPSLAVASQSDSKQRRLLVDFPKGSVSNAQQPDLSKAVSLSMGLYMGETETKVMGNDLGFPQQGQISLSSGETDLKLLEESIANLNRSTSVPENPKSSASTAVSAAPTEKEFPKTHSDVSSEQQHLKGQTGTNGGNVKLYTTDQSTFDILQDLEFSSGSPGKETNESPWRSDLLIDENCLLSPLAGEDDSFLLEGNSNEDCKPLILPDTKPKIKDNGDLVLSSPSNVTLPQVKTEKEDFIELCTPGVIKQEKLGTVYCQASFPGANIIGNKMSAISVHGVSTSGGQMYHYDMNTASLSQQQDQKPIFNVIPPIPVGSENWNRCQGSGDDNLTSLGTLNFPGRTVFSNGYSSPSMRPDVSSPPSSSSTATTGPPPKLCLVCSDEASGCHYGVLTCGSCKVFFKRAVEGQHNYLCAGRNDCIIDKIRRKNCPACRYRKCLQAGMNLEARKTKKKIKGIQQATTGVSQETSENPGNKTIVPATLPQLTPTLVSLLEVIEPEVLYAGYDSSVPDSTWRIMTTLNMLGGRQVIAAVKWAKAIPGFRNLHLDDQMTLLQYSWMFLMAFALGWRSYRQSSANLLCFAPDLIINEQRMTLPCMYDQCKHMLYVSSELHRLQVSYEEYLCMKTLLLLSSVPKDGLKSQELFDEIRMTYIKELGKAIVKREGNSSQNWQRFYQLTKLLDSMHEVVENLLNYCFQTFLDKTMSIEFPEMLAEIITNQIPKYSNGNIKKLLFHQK

[8] = system: Mus musculus; assay: Anticonvulsant activity against maximal electroshock-induced seizures in CD1 mouse model at 20 mg/kg, po treated 30 mins before electroshock application; type: functional, organism-based; parameters: dose 20 mg/kg; outline: as §1
[9] = system: Rattus norvegicus; assay: Antinociceptive activity in formalin-treated Sprague-Dawley rat model assessed as reduction in hind paw flinches at 34 mg/kg, po measured during 11 to 60 mins of phase 2 flinches; type: functional; parameters: scale not given: the % may be the effect or the level left
Outline: (§2)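 A small metal band was glued to the right hind paw of male Sprague-Dawley rats 1 h before testing. Compound given po in 0.5% methylcellulose 1 h before the test, then 50 μL of 2.5% formalin injected sc into the dorsal paw. Flinches counted electromagnetically for 60 min; phase II covers 11-60 min post-injection.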

[10] = system: Rattus norvegicus; assay: Antinociceptive activity in formalin-treated Sprague-Dawley rat model assessed as reduction in hind paw flinches at 10 mg/kg, po measured during 11 to 60 mins of phase 2 flinches; type: functional; parameters: scale not given: the % may be the effect or the level left; outline: as §2
[11] = system: Rattus norvegicus; assay: Analgesic activity in Sprague-Dawley rat assessed as reduction of spinal nerve ligation-induced allodynia score at 10 mg/kg, po; type: functional; parameters: scale not given: the % may be the effect or the level left
Outline: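 Male Sprague-Dawley rats; L5 spinal nerve tightly ligated with 4.0 silk distal to the DRG under halothane, then 2-3 weeks recovery. Dosed po in 0.5% methylcellulose. Von Frey tactile withdrawal thresholds measured on a wire mesh floor, top threshold 15 g. Baseline taken just before dosing; testing at 1 and 2 h post-dose.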

[12] = target: Cannabinoid receptor 1 (Homo sapiens) (UniProt P21554); assay: Displacement of [3H]CP-55940 from human recombinant CB1 receptor expressed in CHO cells at 10 uM; type: cell-based
[13] = target: Cannabinoid receptor 2 (Homo sapiens) (UniProt P34972); assay: Displacement of [3H]WIN-55212-2 from human recombinant CB2 receptor expressed in CHO cells at 10 uM; type: cell-based
[14] = target: Delta-type opioid receptor (Homo sapiens) (UniProt P41143); assay: Displacement of [3H]DADLE from human recombinant delta opioid receptor expressed in CHO cells at 10 uM; type: cell-based
[15] = target: Kappa-type opioid receptor (Rattus norvegicus) (UniProt P34975); assay: Displacement of [3H]U69593 from rat recombinant kappa opioid receptor expressed in CHO cells at 10 uM; type: cell-based
[16] = target: Kappa-type opioid receptor (Rattus norvegicus) (UniProt P34975); assay: Displacement of [3H]U69593 from rat recombinant kappa opioid receptor expressed in CHO cells at 30 uM; type: cell-based
[17] = target: Mu-type opioid receptor (Homo sapiens) (UniProt P35372); assay: Displacement of [3H]diprenorphine from human recombinant mu opioid receptor expressed in HEK293 cells at 10 uM; type: cell-based
[18] = Binding affinity to Calcium channel DHP site at 10 uM by displacement assay
[19] = Binding affinity to Calcium channel diltiazem site at 10 uM by displacement assay
[20] = Binding affinity to sodium channel site 2 at 10 uM by displacement assay
[21] = Binding affinity to voltage-dependent N-type calcium channel at 10 uM by displacement assay

Sequence of D(1A) dopamine receptor (Homo sapiens) (P21728 whole entry): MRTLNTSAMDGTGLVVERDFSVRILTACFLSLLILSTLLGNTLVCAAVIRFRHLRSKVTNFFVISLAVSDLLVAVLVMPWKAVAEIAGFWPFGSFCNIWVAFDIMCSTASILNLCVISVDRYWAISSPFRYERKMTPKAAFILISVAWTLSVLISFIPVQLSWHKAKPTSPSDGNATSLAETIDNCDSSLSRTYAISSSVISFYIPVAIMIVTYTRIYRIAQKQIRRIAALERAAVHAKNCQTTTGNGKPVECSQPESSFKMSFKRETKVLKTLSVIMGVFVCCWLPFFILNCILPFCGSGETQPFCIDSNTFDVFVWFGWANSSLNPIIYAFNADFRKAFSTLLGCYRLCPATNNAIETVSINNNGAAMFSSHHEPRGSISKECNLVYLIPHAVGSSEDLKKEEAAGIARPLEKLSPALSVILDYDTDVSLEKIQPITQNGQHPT
Sequence of D(2) dopamine receptor (Homo sapiens) (P14416 whole entry): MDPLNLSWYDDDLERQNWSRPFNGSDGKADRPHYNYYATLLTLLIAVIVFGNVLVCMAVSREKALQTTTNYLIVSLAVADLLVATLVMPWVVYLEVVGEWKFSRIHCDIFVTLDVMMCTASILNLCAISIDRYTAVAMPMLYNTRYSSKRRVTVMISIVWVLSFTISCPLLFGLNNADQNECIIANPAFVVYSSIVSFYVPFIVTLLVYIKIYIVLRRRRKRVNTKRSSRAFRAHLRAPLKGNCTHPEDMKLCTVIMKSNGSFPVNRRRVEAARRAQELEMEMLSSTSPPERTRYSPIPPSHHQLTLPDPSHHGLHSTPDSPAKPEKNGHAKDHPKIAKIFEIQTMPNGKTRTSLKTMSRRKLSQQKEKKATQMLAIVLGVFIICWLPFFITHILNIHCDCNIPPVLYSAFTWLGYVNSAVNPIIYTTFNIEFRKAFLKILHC
Sequence of Kappa-type opioid receptor (Rattus norvegicus) (P34975 whole entry): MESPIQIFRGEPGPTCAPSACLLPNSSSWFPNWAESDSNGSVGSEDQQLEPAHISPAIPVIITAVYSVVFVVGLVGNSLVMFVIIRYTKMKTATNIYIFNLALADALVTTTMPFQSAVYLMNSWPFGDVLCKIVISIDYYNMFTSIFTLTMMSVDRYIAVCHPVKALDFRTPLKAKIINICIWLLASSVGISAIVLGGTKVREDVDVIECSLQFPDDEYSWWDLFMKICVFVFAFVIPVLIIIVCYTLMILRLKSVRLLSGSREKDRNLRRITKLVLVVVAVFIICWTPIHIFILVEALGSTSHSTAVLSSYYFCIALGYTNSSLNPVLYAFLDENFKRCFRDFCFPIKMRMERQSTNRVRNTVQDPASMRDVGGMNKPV
Sequence of Mu-type opioid receptor (Homo sapiens) (P35372 whole entry): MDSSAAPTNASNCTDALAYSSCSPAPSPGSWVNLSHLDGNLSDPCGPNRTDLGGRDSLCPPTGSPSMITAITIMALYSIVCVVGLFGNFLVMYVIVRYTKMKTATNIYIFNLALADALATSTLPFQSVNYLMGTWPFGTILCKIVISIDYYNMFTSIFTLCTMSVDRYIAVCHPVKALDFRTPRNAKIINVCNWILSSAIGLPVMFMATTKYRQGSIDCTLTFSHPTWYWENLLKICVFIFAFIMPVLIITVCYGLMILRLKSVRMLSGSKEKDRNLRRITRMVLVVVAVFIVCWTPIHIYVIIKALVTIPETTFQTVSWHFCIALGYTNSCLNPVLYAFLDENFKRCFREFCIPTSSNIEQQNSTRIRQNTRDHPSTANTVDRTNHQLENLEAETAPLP
Sequence of Cannabinoid receptor 1 (Homo sapiens) (P21554 whole entry): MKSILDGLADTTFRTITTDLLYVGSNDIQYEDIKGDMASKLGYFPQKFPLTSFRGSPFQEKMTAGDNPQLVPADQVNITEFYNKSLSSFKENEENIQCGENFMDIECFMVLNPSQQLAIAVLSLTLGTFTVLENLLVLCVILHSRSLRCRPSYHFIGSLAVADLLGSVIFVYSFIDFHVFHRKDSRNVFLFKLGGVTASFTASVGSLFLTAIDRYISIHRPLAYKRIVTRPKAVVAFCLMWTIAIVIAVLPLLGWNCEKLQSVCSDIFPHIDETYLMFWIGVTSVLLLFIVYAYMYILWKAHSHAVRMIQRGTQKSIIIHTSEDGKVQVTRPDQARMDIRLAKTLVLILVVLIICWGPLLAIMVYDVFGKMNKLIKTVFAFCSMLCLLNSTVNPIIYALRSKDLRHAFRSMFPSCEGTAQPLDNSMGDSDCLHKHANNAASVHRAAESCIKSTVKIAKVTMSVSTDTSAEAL
Sequence of Cannabinoid receptor 2 (Homo sapiens) (P34972 whole entry): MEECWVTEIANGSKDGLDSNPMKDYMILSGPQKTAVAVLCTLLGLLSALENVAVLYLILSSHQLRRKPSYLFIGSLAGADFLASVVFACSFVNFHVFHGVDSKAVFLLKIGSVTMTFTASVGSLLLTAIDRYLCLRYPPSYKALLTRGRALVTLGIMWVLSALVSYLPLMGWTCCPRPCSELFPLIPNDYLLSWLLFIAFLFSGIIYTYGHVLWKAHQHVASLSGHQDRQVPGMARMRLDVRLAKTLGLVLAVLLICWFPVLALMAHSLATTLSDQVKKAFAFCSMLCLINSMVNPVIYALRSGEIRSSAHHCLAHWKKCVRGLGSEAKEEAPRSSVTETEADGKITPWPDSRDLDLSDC
Sequence of Delta-type opioid receptor (Homo sapiens) (P41143 whole entry): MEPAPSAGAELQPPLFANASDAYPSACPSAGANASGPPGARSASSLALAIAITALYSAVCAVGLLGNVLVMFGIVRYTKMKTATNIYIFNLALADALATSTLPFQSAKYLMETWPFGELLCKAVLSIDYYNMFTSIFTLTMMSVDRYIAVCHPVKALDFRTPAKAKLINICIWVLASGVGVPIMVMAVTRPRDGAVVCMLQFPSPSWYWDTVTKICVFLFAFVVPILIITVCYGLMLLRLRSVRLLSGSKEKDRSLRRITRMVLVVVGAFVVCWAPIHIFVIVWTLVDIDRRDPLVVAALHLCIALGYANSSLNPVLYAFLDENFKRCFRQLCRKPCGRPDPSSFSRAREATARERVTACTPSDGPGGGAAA

| Activity [4] | Activity [5] | Activity [6] | Activity [7] | Structure (SMILES) | ED50 [1] | Activity [8] | further results |
| --- | --- | --- | --- | --- | --- | --- | --- |
| 0% | 0% | 0% | 0% | Cn1/c(=N/NC(=O)CC(C)(C)C)sc2cc(OC(F)(F)F)ccc21 | 20 mg/kg | – | Activity [2]: Active; Activity [3]: 55% |
| 0% | 0% | 33% | 14% | Cn1/c(=N/NC(=O)CC2CCCC2)sc2cc(OC(F)(F)F)ccc21 | – | Active | Activity [9]: 28% |
| 0% | 0% | 0% | 0% | CC(C)OC(=O)N/N=c1\sc2cc(OC(F)(F)F)ccc2n1C | 16.2 mg/kg | Active | Activity [10]: 47%; Activity [11]: 100%; Activity [12]: 19%; Activity [13]: 0%; Activity [14]: 10%; Activity [15]: 15%; Activity [16]: 0%; Activity [17]: 0%; Activity [18]: 0%; Activity [19]: 0%; Activity [20]: 35%; Activity [21]: 0% |
